From ChEMBL document CHEMBL3351896, “Small Molecule that Reverses Dexamethasone Resistance in T-cell Acute Lymphoblastic Leukemia (T-ALL)” (ACS Med Chem Lett, 2014)
The source made the active and inactive calls. No cut-off for these calls is given here.

Key:
[1] = Growth inhibition of human CUTLL1 cells in presence of 1 uM dexamethasone after 48 hrs by alamar blue assay; format: functional, cell-based; settings: CUTLL1, 48 h
Procedure, shortened: (§1)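 CUTLL1 cells given compound alone or with dexamethasone 1 μM. Growth inhibition measured by alamar blue after 48 h.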

[2] = Growth inhibition of human CUTLL1 cells in absence of 1 uM dexamethasone after 48 hrs by alamar blue assay; format: functional, cell-based; settings: CUTLL1, 48 h; procedure, shortened: as §1
[3] = molecular target: T1, Gamma-secretase (Homo sapiens) (UniProt Q96BI3+Q9NZ42+Q8WW43+P49768+Q92542+P49810); experiment: Inhibition of gamma secretase in human CUTLL1 cells assessed as effect on NOTCH cleavage level at 100 nM after 24 hrs by Western blotting; format: cell-based
[4] = molecular target: T1, Gamma-secretase (Homo sapiens); experiment: Inhibition of gamma secretase in human CUTLL1 cells assessed as effect on NOTCH cleavage level at 100 nM in presence of 1 uM dexamethasone after 24 hrs by Western blotting; format: cell-based
Procedure, shortened: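 Dexamethasone-resistant human T-ALL CUTLL1 cells were treated for 24 h with the gamma-secretase inhibitor at 100 nM together with dexamethasone at 1 μM. Intracellular NOTCH (ICN) protein was then measured by Western blot.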

CUTLL1 [5] = experiment: Induction of PARP1 cleavage in human CUTLL1 cells at 1 uM after 24 hrs by western blotting method; format: functional, cell-based
CUTLL1 [6] = experiment: Growth inhibition of human CUTLL1 cells with high GR expression levels after 48 hrs by alamar blue assay; format: functional, cell-based
Procedure, shortened: (§2)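 Human CUTLL1 T-ALL cells engineered to express high (overexpressed) or low (knockdown) glucocorticoid receptor levels. Exposed to compound alone or with 1 μM dexamethasone. Alamar blue growth inhibition read after 48 h.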

CUTLL1 [7] = experiment: Growth inhibition of human CUTLL1 cells with low GR expression levels after 48 hrs by alamar blue assay; format: functional, cell-based; procedure, shortened: as §2
CUTLL1 [8] = experiment: Growth inhibition of human CUTLL1 cells at 12.5 to 50 uM in presence of 1 uM dexamethasone and 1 uM […] and glucocorticoid receptor antagonist RU486 after 24 hrs by alamar blue assay

SMILES | EC50 [1] | EC50 [2] | also measured
Nc1ncc(-c2ccnc(Cl)c2)c(C2CC2)n1 | > 100 µM | > 100 µM | –
C[C@H](NC(=O)Cc1cc(F)cc(F)c1)C(=O)N[C@H]1N=C(c2ccccc2)c2ccccc2N(C)C1=O | – | – | inhibition [3]: Active; inhibition [4]: Active
Nc1ncc(-c2ccncc2)c(-c2ccoc2)n1 | > 100 µM | > 100 µM | –
Cc1ncc(-c2ccncc2)c(C2CC2)n1 | > 100 µM | > 100 µM | –
Nc1ncc(-c2cccnc2)c(C2CC2)n1 | > 100 µM | > 100 µM | –
Nc1ncc(-c2ccncc2-c2ccccc2)c(C2CC2)n1 | > 100 µM | > 100 µM | –
C[C@@H]1C[C@H]2[C@@H]3CCC4=CC(=O)C=C[C@]4(C)[C@@]3(F)[C@@H](O)C[C@]2(C)[C@@]1(O)C(=O)CO | – | – | Activity (CUTLL1 [5]): inactive; growth inhibition (GI) (CUTLL1 [6]): Active; growth inhibition (GI) (CUTLL1 [7]): inactive
COc1ccc(-c2cnc(N)nc2C2CC2)cc1 | > 100 µM | > 100 µM | –
Nc1ncc(-c2ccc(F)cc2)c(C2CC2)n1 | > 100 µM | > 100 µM | –
Nc1ncc(-c2ccccn2)c(C2CC2)n1 | > 100 µM | > 100 µM | –
Nc1ncc(-c2ccncc2)c(-c2ccccc2)n1 | > 100 µM | > 100 µM | –
CC(C)c1nc(N)ncc1-c1ccncc1 | > 100 µM | > 100 µM | –
Nc1ncc(-c2ccnc3ccccc23)c(C2CC2)n1 | > 100 µM | > 100 µM | –
Nc1ncc(-c2cc(Cl)nc(Cl)c2)c(C2CC2)n1 | 7.6 µM | 10 µM | –
Nc1ncc(-c2ccncc2)c(C2CCC2)n1 | > 100 µM | > 100 µM | –
Nc1ncc(-c2ccncc2-c2ccoc2)c(C2CC2)n1 | 28 µM | 28 µM | –
Nc1ncc(-c2ccnc(F)c2)c(C2CC2)n1 | > 100 µM | > 100 µM | –
Cc1nc(N)ncc1-c1ccncc1 | > 100 µM | > 100 µM | –
C=Cc1cnccc1-c1cnc(N)nc1C1CC1 | 29 µM | 30 µM | –
Nc1ncc(-c2ccccc2)c(C2CC2)n1 | > 100 µM | > 100 µM | –
Nc1ncc(-c2ccnc(-c3ccoc3)c2)c(C2CC2)n1 | 16 µM | > 100 µM | growth inhibition (GI) (CUTLL1 [8]): inactive
Nc1ncc(-c2ccncc2)cn1 | > 100 µM | > 100 µM | –
